Bioassay records from PubChem BioAssay.
EphB4 ephrin blk = blocks human EphB4 binding to ephrin-B2 | P54760 | EphB4 LBD / TNYL-RAW-Alexa532 peptide, fluorescence polarization | inhibition, % at 7 µM | 97,000 compounds, 0.15% hits | AID 720;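 active = inhibition above the screen-wide mean inhibition plus 3 SD, cut at about 15% in these data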;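 also: 0% = DMSO wells and 100% = excess unlabeled TNYL-RAW peptide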
DAT uptake mod = changed human dopamine transporter uptake under cocaine IC80; Q01959; LLC-PK1 hDAT cells, [14C]-dopamine uptake with cocaine IC80; actives deviate in either direction; B-score at 10 µM; 110,000 compounds, 1.3% hits; AID 449768;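 active = Z score or B-score, a plate-position-corrected score, falls beyond the plate's 99.7% confidence bounds, in either direction; inactive = both scores lie inside the 99.7% bounds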;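 also: scored against the spread of the other compound wells on the same plate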
Cav32 inh = human Cav3.2 channel inhibition, primary screen | 100,000 compounds, 4% hits | Cav3.2-expressing cells, Fluo-4 calcium fluorescence FDSS; hits give low values | AID 449739 | O95180 | B-score at 10 µM;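 active = single-dose well whose peak fluorescence ratio is a statistical outlier from its plate by either plate-standardised score or position-corrected B-score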
Rev-RRE block = HIV Rev-RRE protein-RNA interaction inhibition | Rev peptide-RRE RNA binding, FRET | P05866 | 97,000 compounds, 0.79% hits | inhibition, % at 8 µM;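 active = inhibition above the screen-wide mean plus 3 SD, cut at about 35% in these data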;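 also: 0% = median DMSO wells and 100% = median Neomycin B control wells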
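Assay system: Labelled RRE RNA duplex and labelled Rev peptide | Times: 5 min preincubation and 15 min binding, 25 °C | Detection: FRET, ex 480 nm, em 540 and 671 nm | Evaluation: % inhibition of FRET ratio versus controls | Benchmarks: DMSO wells as 0% and neomycin B wells as 100% inhibition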
An asterisk follows results filed as active. An excerpt weighted towards active compounds, which were near 5.4% of everything screened.

How did Cc1nn(Cc2cccc(F)c2)c(C)c1NC(=O)c1ccc(COc2ccccc2Cl)cc1 do in these assays?
EphB4 ephrin blk: 7; DAT uptake mod: 0.22; Cav32 inh: -4.6*; Rev-RRE block: 5

What do the screens show for `COc1ccc(C(=O)NCCSCc2ccc(C)cc2)cc1`?
EphB4 ephrin blk: 6; DAT uptake mod: 0.21; Cav32 inh: -5.6*; Rev-RRE block: 4

Results for C=CCc1cc(C(=O)N2CCCCC2)ccc1O ?
EphB4 ephrin blk: 4; DAT uptake mod: 0.63; Rev-RRE block: 4

Results for CC(C)NS(=O)(=O)c1ccc(CCC(=O)Nc2ccc3c(c2)OCO3)cc1 ?
EphB4 ephrin blk: 6; DAT uptake mod: 0.38; Cav32 inh: 1.2; Rev-RRE block: 9

How did CCn1c(=O)c2c3c(sc2n(C)c1=O)CCC3 do in these assays?
EphB4 ephrin blk: -6; DAT uptake mod: 0.039; Cav32 inh: 1.3; Rev-RRE block: 4

What do the screens show for `CCSc1nnc2n(-c3ccc(OC)cc3)c(=O)c3c4c(sc3n12)CCCC4`?
EphB4 ephrin blk: 3; DAT uptake mod: -8*; Cav32 inh: -4.2; Rev-RRE block: 3

Results for CC1=C2C(CCS2(=O)=O)CC2(C1)C(=O)OC(C)(C)OC2=O (stereo unspecified) ?
EphB4 ephrin blk: 0; Cav32 inh: 0.34; Rev-RRE block: 5

Results for CC(=O)Nc1ccc(S(=O)(=O)N2CCc3c(Cl)cccc3C2)cc1 ?
EphB4 ephrin blk: 1; DAT uptake mod: -0.25; Cav32 inh: -4.3*; Rev-RRE block: 2

Results for O=C(NNC1=C(C(=O)C(F)(F)F)CCC1)c1ccccc1O ?
EphB4 ephrin blk: 3; DAT uptake mod: 0.1; Cav32 inh: -6.3*; Rev-RRE block: 5

Results for CC(=O)O[C@]1(C(C)=O)CC[C@H]2[C@@H]3C=C(Cl)C4=CC(=O)[C@@H]5C[C@@H]5[C@]4(C)[C@H]3CC[C@@]21C ?
DAT uptake mod: -0.46; Cav32 inh: -0.14

What do the screens show for `CCCCCn1c(N2CCN(c3cccc(Cl)c3)CC2)nc2c1c(=O)[nH]c(=O)n2C`?
EphB4 ephrin blk: 6; DAT uptake mod: 0.37; Cav32 inh: -5.4*; Rev-RRE block: 4

What do the screens show for `COC(=O)C1=C(C)N=c2s/c(=C/c3ccoc3)c(=O)n2C1c1ccccc1` (stereo unspecified)?
EphB4 ephrin blk: 6; DAT uptake mod: -0.48; Cav32 inh: -1.6; Rev-RRE block: 51*

Results for CC(=O)c1c(N2CCN(C)CC2)[nH]c(-c2ccccc2)nc1=S ?
EphB4 ephrin blk: 5; DAT uptake mod: -0.61; Cav32 inh: 0.32; Rev-RRE block: 7

Results for c1ccc(CN2CCN(C3=Nc4cccc5cccc3c45)CC2)cc1 ?
EphB4 ephrin blk: 1; DAT uptake mod: -0.1; Cav32 inh: -0.22; Rev-RRE block: 32

How did Cc1ccc(N(CC(=O)Nc2cc(Cl)ccc2Oc2ccccc2)S(C)(=O)=O)cc1C do in these assays?
EphB4 ephrin blk: 1; DAT uptake mod: 0.96; Cav32 inh: -5.9*; Rev-RRE block: 3

Results for CC1=Nn2c(nnc2-c2cccs2)SC1 ?
EphB4 ephrin blk: -6; DAT uptake mod: -3.4*; Cav32 inh: 0.86; Rev-RRE block: 0

How did CSc1nc(Oc2ccc(=O)n(C)n2)nc(N(C)C)n1 do in these assays?
EphB4 ephrin blk: 3; Cav32 inh: -0.16; Rev-RRE block: 2

How did COc1ccccc1NC(=O)c1ccc(N)cc1 do in these assays?
EphB4 ephrin blk: 1; DAT uptake mod: -0.52; Cav32 inh: -4.2*; Rev-RRE block: 7

Results for C=CCc1c(C)nc(C)nc1N/N=C/c1ccc([N+](=O)[O-])cc1 ?
EphB4 ephrin blk: -5; DAT uptake mod: 0.74; Cav32 inh: 0.81; Rev-RRE block: 16

How did Cc1cc(/C=C2\SC(=S)NC2=O)c(C)n1C1CC1 do in these assays?
EphB4 ephrin blk: 0; Rev-RRE block: 65*

What do the screens show for `CCOCCCN(Cc1ccco1)C(=O)c1cc2c(=O)[nH]c3ccc(C)cc3c2s1`?
EphB4 ephrin blk: -9; DAT uptake mod: 0.39; Cav32 inh: -0.052; Rev-RRE block: -3
